The values that follow come from publication PMC4765323 (Current topics in medicinal chemistry, 2009).

Changes are numbered by the printed parent chain.

One data set has as its target T1, M1 mAChR (M1/CHO cells) (Rattus norvegicus, UniProt P08482).
T1 sequence (P08482 1-460): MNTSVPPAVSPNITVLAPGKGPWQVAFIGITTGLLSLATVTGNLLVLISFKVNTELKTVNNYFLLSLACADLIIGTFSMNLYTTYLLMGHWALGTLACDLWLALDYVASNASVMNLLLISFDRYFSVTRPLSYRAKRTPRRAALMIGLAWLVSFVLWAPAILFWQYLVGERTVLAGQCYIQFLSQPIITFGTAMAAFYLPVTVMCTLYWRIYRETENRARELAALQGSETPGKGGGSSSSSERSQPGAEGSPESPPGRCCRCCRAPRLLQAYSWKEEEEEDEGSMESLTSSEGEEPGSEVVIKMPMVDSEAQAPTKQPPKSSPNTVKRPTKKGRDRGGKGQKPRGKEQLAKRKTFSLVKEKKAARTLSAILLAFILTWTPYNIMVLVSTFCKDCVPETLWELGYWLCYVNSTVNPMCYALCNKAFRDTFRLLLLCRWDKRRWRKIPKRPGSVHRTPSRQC
In words: functional cell-based calcium-mobilization assay, M1/CHO cell line. To be noted: read-out: M1 IC50. Put shortly: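 Real-time calcium mobilisation in CHO cells expressing M1, with a Z' averaging 0.7. Primary hits from a single-pass library screen were retested in duplicate and counter-screened on mGluR4/CHO cells. IC50 values came from 10-point concentration-response curves run in triplicate, tested in parallel on M4/CHO cells.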

A further data set can be described thus: plasma:brain study. It is filed as in vivo, Sprauge Dawley rat. The following applies: male rats, 10 mg/kg i.p.
The test system of the next data set is M2-M5 mAChR. In words: functional mAChR selectivity, M2-M5 reported together. It is filed as cell-based, rat.
For another data set, the target named is T2, Y381A mutant M1 mAChR (Homo sapiens, UniProt P11229, Y381A).
T2 sequence (P11229 1-460 Y381A): T1 sequence (P08482 1-460) with V5A, S254T, S309P, K320R, G337A, Y381A, V413I
As to the kind of experiment: mutagenesis experiment, Y381A mutant M1. The following applies: wherein ACh loses affinity. It is filed as cell-based.

The subject of data set [1] is pilocarpine-induced seizures. In words: pilocarpine-induced seizures in vivo. Also on record: species or system mice. The following applies: pilocarpine 280 mg/kg.
In data set [2] the test system is NMDAR currents in hippocampal CA1 pyramidal cells. In kind it is cell-based.
For a further data set, the target named is T3, M1 mAChR (Homo sapiens, UniProt P11229).
T3 sequence (P11229 1-460): T1 sequence (P08482 1-460) with V5A, S254T, S309P, K320R, G337A, V413I
In words: phosphoinositide. In kind it is cell-based. The following applies: PI hydrolysis, ACh concentration-response curve. Put shortly:
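Phosphoinositide hydrolysis was driven by an ACh concentration-response curve, run with and without several test compound concentrations. Rightward shifts of the ACh curve were fitted by Schild analysis to give a Kd and a slope.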

Another data set concerns M1 receptor versus M2-M5. To be noted: reported for known antagonists, no reference given; cited from earlier work.

On to `O=C(CCNS(=O)(=O)c1cccc2nsnc12)N1CCN(c2ccncc2)CC1` [VU0255035], for which the IC50 (in general, the concentration that inhibits the measured activity by half) is 130 nM at M1 mAChR (M1/CHO cells) and over 10000 nM with M2-M5 mAChR (read-out: M2-M5 IC50, functional, one bound for all of M2-M5). The same molecule returned a BrainAUC/PlasmaAUC in “plasma:brain study” of 0.48. Besides, the “functional selectivity for M1 versus M2-M5” value in the data set with M2-M5 mAChR (functional) is on record as over 75 fold. In addition, the “inhibition of M2-M5” value in the data set on M2-M5 mAChR (up to 150 μM in some experiments, concentrations solubility limited) is “little inhibition”. Besides, the “antagonism of M1 mAChR responses in Y381A mutant” value on Y381A mutant M1 mAChR was “right shifted”. Moreover, in data set [1] (compound 10 mg/kg i.p.), the seizure count result is listed as “statistically significant effect reducing seizure count”. Further, the animals that died in data set [1] (compound 10 mg/kg i.p. after 40 minutes, 2/8 at 24 hours) amounted to 25%. Moreover, the “block of CCh-potentiated NMDA-evoked current” value in data set [2] (10 μM CCh, 5 μM compound) was “completely blocked”. Moreover, in data set [2] (compound alone, no CCh), the “effect of compound alone on NMDA-evoked current” value is recorded as “no effect”. The same molecule gave a Schild slope on M1 mAChR of 0.90 ± 0.08.

B1: MT7 (protein, UniProt Q8QGR0 22-86, looked up)
Muscarinic toxin 7: LTCVKSNSIWFPTSEDCPDGQNLCFKRWQYISPRMYDFTRGCAATCPKAEYRDVINCCGTDKCNK
For B1, the “M1 selectivity versus M2-M5” value in the data set on M1 receptor versus M2-M5 was > 1,000 fold.
